Laboratory results: ChEMBL document CHEMBL4376902, “CN128: A New Orally Active Hydroxypyridinone Iron Chelator” (J Med Chem, 2020)
Calls of active or inactive are those of the source. No cut-off for these calls is given here.

What was measured:
[1] = Binding affinity to Co2+ ion assessed as pM value by spectrophotometric titration method
[2] = Drug level in rat kidney at 150 umol/kg, po measured measured up to 6 hrs by LC-MS/MS analysis; format: ADME, organism-based; conditions: in vivo
How it was run: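 Single oral dose of 150 μmol/kg to SD rats, half male and half female, n=6 per group. Rats decapitated at 10 min, 30 min, 2 h and 6 h. Tissues dissected, saline-washed, weighed and homogenised in acetonitrile/water 1:9 (125 mg/mL). Drug level measured against plasma; mean ± SE.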

[3] = Toxicity in iron-overloaded rat assessed as induction of mortality at 75 to 1200 umol/kg, po; conditions: in vivo
[4] = Toxicity in Sprague-Dawley rat assessed as induction of histopathological changes in bone marrow at 25 to 116 mg/kg, po dosed daily for 4 weeks during chronic 4 week toxicity test; format: organism-based; conditions: in vivo, 672 h
Mus musculus [5] = assay: Toxicity in mouse assessed as reduction in neutrophils counts at 200 mg/kg, po dosed once daily for 2 months as 5 days per week schedule; conditions: in vivo, 120 h
[6] = Binding affinity to Co2+ ion assessed as affinity constant by spectrophotometric titration method
Rattus norvegicus [7] = assay: Iron scavenging activity in 59Fe-ferritin-loaded rat assessed as iron mobilization level at 450 umol/kg, po dosed 1 hr after 59Fe-ferritin injection and measured 24 hrs after 59Fe-ferritin injection by gamma counting method relative to control; format: functional
How it was run: (§1)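 Male SD rats, 300 g, fasted overnight, given about 1 μC 59Fe-ferritin i.v. under isoflurane. Chelator gavaged 1 h later, then rats housed in metabolic cages; food returned 1 h after dosing. Killed 24 h after 59Fe-ferritin. Urine, faeces, liver and gut gamma-counted. 8 rats per condition.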

[8] = Acid dissociation constant, pKa2 of the compound over pH 1.8 to 11.0 by spectrophotometric titration method; format: physicochemical
How it was run: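 Automated spectrophotometric titration with 0.1 M KOH in 0.1 pH-unit steps. Reading accepted as stable when drift was <0.01 pH unit after a 1.5 min incubation. 10 mm path length cuvette. Spectra fitted by computer to obtain the pKa values.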

[9] = AUC (0 to infinity) in Sprague-Dawley rat at 150 umol/kg, po measured up to 1440 mins by LC/MS/MS analysis; format: ADME, organism-based; parameters: dose 150 umol/kg, route oral, time infinity; conditions: in vivo, 24 h
Cytochrome P450 2C8 = target: T1, Cytochrome P450 2C8 (Homo sapiens, UniProt P10632); assay: Inhibition of CYP2C8 in human liver microsomes; format: ADME
T1 sequence (P10632 whole entry): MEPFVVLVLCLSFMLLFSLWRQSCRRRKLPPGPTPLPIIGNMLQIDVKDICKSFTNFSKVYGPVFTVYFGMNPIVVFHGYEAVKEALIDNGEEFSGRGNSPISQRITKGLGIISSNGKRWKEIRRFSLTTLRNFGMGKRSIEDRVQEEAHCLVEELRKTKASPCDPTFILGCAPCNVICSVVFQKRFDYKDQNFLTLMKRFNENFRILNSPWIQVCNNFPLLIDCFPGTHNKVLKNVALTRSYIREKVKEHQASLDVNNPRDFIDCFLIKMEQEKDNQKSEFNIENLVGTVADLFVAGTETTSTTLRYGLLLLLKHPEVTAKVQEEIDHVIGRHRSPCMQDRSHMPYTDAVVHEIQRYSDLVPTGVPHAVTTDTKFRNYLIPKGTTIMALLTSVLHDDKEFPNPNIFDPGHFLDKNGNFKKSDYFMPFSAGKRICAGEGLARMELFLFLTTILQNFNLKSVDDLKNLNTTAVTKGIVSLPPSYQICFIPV

Rattus norvegicus [10] = assay: Iron scavenging activity in 59Fe-ferritin-loaded rat assessed as iron mobilization level at 150 umol/kg, po dosed 1 hr after 59Fe-ferritin injection and measured 24 hrs after 59Fe-ferritin injection by gamma counting method relative to control; format: functional, organism-based
How it was run: as §1

Cytochrome P450 3A4 = Cytochrome P450 3A4 (Homo sapiens, UniProt P08684); assay: Inhibition of CYP3A4 in human liver microsomes; format: ADME
Rattus norvegicus [11] = assay: Iron scavenging activity in iron-overloaded rat assessed as iron removal efficacy at 75 to 1200 umol/kg, po relative to control; format: functional
How it was run: (§2)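 Male SD rats (300 g), fasted overnight, given about 1 μC 59Fe-ferritin i.v. under isoflurane; chelator by oral gavage 1 h later; doses 75, 150, 300, 600 and 1200 μmol/kg. Rats housed in metabolic cages, food returned 1 h post-dose; killed 24 h after ferritin injection. Urine, faeces, liver and gut gamma-counted. Iron removal expressed as % efficacy.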

[12] = Ratio of drug level in stomach to plasma in rat at 150 umol/kg, po measured within 10 mins by LC-MS/MS analysis; format: ADME, organism-based; conditions: stomach and plasma
How it was run: (§3)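 SD rats (half male, half female, n = 6 per group) given a single oral 150 μmol/kg dose. Killed at 10 min, 30 min, 2 h or 6 h; tissues washed in saline, weighed and homogenised in acetonitrile/water 1:9 (125 mg/mL). Tissue levels compared with plasma.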

Rattus norvegicus [13] = assay: Iron scavenging activity in iron-overloaded rat assessed as iron removal efficacy at 150 to 300 umol/kg, po relative to deferiprone; format: functional
How it was run: as §2

[14] = Apparent clearance in Sprague-Dawley rat at 75 umol/kg, po measured up to 1440 mins by LC/MS/MS analysis; format: ADME, organism-based; conditions: in vivo, read-out: CL(app) (converted)
[15] = Binding affinity to Fe2+ ion assessed as affinity constant by spectrophotometric titration method
How it was run: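 Automated spectrophotometric titration with 0.1 M KOH in 0.1 pH steps, 3 min equilibration per step, 50 mm cuvette, iron complexes at ca. 40 µM. Titrated in competition with metal hydrolysis species up to pH 12.0. Hydrolysis constants taken from critical compilations. Iron spectra fitted over 400–700 nm.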

Mus musculus [16] = assay: Toxicity in mouse assessed as reduction in monocytes counts at 200 mg/kg, po dosed once daily for 2 months as 5 days per week schedule; conditions: in vivo, 120 h
[17] = Cmax in Sprague-Dawley rat at 150 umol/kg, po measured up to 1440 mins by LC/MS/MS analysis; format: ADME, organism-based; parameters: dose 150 umol/kg, route oral; conditions: in vivo
[18] = Ratio of drug level in kidney to plasma in rat at 150 umol/kg, po measured within 10 mins by LC-MS/MS analysis; format: ADME, organism-based; conditions: kidney and plasma
How it was run: as §3

[19] = Apparent volume of distribution in Sprague-Dawley rat at 75 umol/kg, po measured up to 1440 mins by LC/MS/MS analysis; format: ADME, organism-based; conditions: in vivo, 24 h
Mus musculus [20] = assay: Toxicity in mouse assessed as reduction in erythrocyte population at 200 mg/kg, po dosed once daily for 2 months as 5 days per week schedule; conditions: in vivo, 120 h
[21] = Toxicity in Sprague-Dawley rat assessed as induction of histopathological changes in thymus. at 25 to 116 mg/kg, po dosed daily for 4 weeks during chronic 4 week toxicity test; format: organism-based; conditions: in vivo, 672 h
Mus musculus [22] = assay: Toxicity in mouse assessed as reduction in lymphocytes counts at 200 mg/kg, po dosed once daily for 2 months as 5 days per week schedule; conditions: in vivo, 120 h

Cytochrome P450 3A4, sequence (P08684 whole entry): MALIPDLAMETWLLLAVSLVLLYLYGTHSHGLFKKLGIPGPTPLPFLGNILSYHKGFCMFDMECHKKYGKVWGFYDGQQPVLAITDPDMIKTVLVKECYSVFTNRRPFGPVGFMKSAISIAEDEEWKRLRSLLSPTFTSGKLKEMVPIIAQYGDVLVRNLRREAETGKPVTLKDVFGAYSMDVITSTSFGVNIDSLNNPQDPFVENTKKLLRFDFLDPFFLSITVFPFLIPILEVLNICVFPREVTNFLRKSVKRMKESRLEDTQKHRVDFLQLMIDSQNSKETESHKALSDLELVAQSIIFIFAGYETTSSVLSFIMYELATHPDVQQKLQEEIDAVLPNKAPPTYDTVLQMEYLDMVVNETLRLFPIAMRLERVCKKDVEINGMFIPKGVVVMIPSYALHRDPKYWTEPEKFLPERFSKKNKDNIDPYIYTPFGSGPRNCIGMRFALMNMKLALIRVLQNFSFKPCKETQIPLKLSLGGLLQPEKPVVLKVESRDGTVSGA

## Cc1c(O)c(O)cc[n+]1[C@@H](CO)Cc1ccccc1.[Cl-]
[1]
  pM: 6.17
[2]
  Drug uptake: Not Active
[3]
  Activity: Non-Toxic
[4]
  Activity: Toxic
Mus musculus [5]
  Activity: Non-Toxic
[6]
  log K: 6.6
Rattus norvegicus [7]
  Activity: 24.8%
[8]
  pKa: 9.9
[9]
  AUC: 37700 ng·h/mL
Cytochrome P450 2C8
  IC50: > 200 µM
Rattus norvegicus [10]
  Activity: Active
Cytochrome P450 3A4
  IC50: > 200 µM
Rattus norvegicus [11]
  Activity: 3.6 - 48.5%
[12]
  Kp at 10 min: 3.3 to 8.8
Rattus norvegicus [13]
  fold change (FC): 3.1 - 3.8
[14]
  CL/F: 21.2 mL/min/kg
[15]
  K: 6.22 pM
  log K: 7.32
Mus musculus [16]
  Activity: Non-Toxic
[17]
  Cmax: 19900 ng/mL
[18]
  Kp at 10 min: 3.3 to 8.8
[19]
  Vz: 7.6 L/kg
Mus musculus [20]
  Activity: Non-Toxic
[21]
  Activity: Toxic
Mus musculus [22]
  Activity: Non-Toxic
